Bioassay records (PubChem)
This is a sample that favours compounds with a hit; in the whole collection about 2.5% have one here.
HEK293 NFkB inh – inhibitors of PMA/ionomycin-induced NF-kB reporter, primary screen, antigen receptor NF-kB inhibitor project, cell-based, HEK-293 luciferase reporter, luminescence | AID 465, 2006 | 0.21% of 62,000 active | inhibition, % at 3 µM | HEK-293 NF-kB luciferase reporter;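 active means inhibition above the mean of all tested compounds plus 3 SD, cut at about 40% in these data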;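 further: 0% = stimulated DMSO wells and 100% = 10 µM reference inhibitor 5653914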
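Signal: luciferase luminescence; Material: HEK-293 cells with stable firefly luciferase reporter driven by four HIV NF-kB elements; Probe or stimulus: PMA with ionomycin; Replication: tested once; Times: 1 h compound pretreatment, then 16 h stimulation at 37 °C, 5% CO2; Benchmarks: DMSO and 10 µM reference inhibitor; Evaluation: per-plate % inhibition versus controls.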
AP ELISA ortho – alternative complement pathway inhibitors, primary screen, biochemical, ELISA, human serum, orthogonally pooled compounds. 0.08% of 62,000 active. AID 1235, 2008. LPS-coated ELISA, C3 deposition; tested in compound mixtures. inhibition, % at 5 µM;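 active means inhibition above 30% in each of the two pooled mixtures holding the compound, so the lower value exceeds 30%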;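 further: 0% = serum in Mg-EGTA without compound and 100% = EDTA serum blank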
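Assay system: Human serum alternative complement pathway, C3 deposition on LPS-coated wells | Incubation: 1 h serum-compound exposure at 37 °C | Doses: 5 µM per compound in ten-compound mixtures | Read-out: Percent inhibition | Technique: ELISA with HRP anti-human C3 antibody, TMB substrate, absorbance 450 nm | Replication: Two pool placements per compound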
HER2 expr 66K – inhibitors of Her2 protein expression, primary screen, SKBR-3 cells, AlphaScreen, 66K library; Receptor tyrosine-protein kinase erbB-2 (Homo sapiens), P04626; 0.69% of 65,000 active; SKBR-3 HER2 protein level, 18-24 h; hits give low values; HER2 level % of control, % at 10 µM;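 active means HER2 level under 5% of the carrier-only control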;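 further: 100% = DMSO carrier and 0% = 500 nM PU-H71 HSP90 inhibitor; lower value means stronger loss of Her2 protein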
JNK3 blocker – JNK3 kinase activity inhibitors, primary screen, biochemical, human, purified enzyme | HTS | inhibition, % at 8 µM | 0.61% of 60,000 active | AID 746, 2007; in the data active means inhibition above about 17%;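 further: 0% = DMSO and 100% = reference inhibitor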
Jurkat tox 60K – cytotoxicity toward Jurkat T cells, primary screen, cytotoxicity control, cell-based, Jurkat E6.1, 60K MLSMR library; Jurkat E6.1 viability, ATP luminescence, 48 h; 1.2% of 56,000 active; AID 463, 2006; inhibition, % at 4 µM;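 active means inhibition above the mean inhibition of all tested compounds plus 3 SD, cut at about 28% in these data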
Hsp90 inh – tumor Hsp90 inhibitors, primary screen, cell lysate, fluorescence polarization, NCI-N417 lysate | Heat shock protein HSP 90-alpha (Homo sapiens), P07900 | Cy3B-geldanamycin FP displacement | inhibition, % at 30 µM | 0.35% of 64,000 active;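 active means inhibition above 50%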;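 further: 0% = tracer plus lysate wells and 100% = tracer alone without lysate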
* = called active by the depositor; . = not tested or not shown.

SMILES	HEK293 NFkB inh	AP ELISA ortho	HER2 expr 66K	JNK3 blocker	Jurkat tox 60K	Hsp90 inh
CC(=O)Oc1cc2oc(=O)cc(C)c2cc1OC(C)=O	11	1	88	-7	14	58*
O=C(COc1ccccc1)N1CCN(C(=O)c2cccc(F)c2)CC1	18	17	105	3	-4	2
CC(C)(C)OC(=O)NCCCCCc1nnc(SCC(=O)Nc2cccc(Cl)c2)o1	-1	0	208	-3	1	2
CCC1(C)Cc2c(sc3nc(NC)n(C)c(=O)c23)CO1 (stereo unspecified)	7	35*	87	8	-3	1
CCOC(=O)c1c(C)c(C(=O)Nc2ccc3c(c2)OCCO3)c(C)n1CC	12	12	72	1	48*	-5
CCOc1ccc2nc(NC(=O)CN3CCC(n4nnc5cc(F)ccc54)CC3)sc2c1	17	-7	66	9	16	-1
COc1cc(C(O)CO)ccc1OS(=O)(=O)O (stereo unspecified)	.	.	.	.	.	-2
COc1cc2[nH]c(=O)n(CCC(=O)N3CCN(c4cc(Cl)ccc4C)CC3)c(=O)c2cc1OC	14	8	-23*	.	.	.
Cc1c(O)c(CN2CCCC(C)C2)cc2c3c(c(=O)oc12)CCC3 (stereo unspecified)	.	-1	123	-4	.	3
Cc1ccc2c(c1)CC1(CN2C)C(=O)OC2(CCCCC2)OC1=O	21	7	90	31*	3	-2
Cc1cccc(C)c1-n1nnnc1SCSc1nnnn1-c1c(C)cccc1C	45*	0	70	-2	-9	-2
COC(=O)c1sc(S(=O)(=O)N2CCCCC2)c(C(=O)OC)c1C	4	4	81	-6	2	0
COc1ccc(C(=O)c2no[n+]([O-])c2C(=O)c2ccc(OC)cc2)cc1	5	1	-22*	1	-2	-5
CN1C(=O)C(C(=O)NC(C)(C)C)C2c3ccccc3OC13CCCCC23 (stereo unspecified)	24	11	-30*	3	6	-3
CCCCCCOc1ccc(/C(N)=N/O)cc1	-21	1	107	-2	97*	2
Cc1ccccc1Nc1cc2ccccc2c(=O)[nH]1	-6	7	15	-1	9	79*
O=C(NC1=NCCS1)C1COc2ccccc2O1 (stereo unspecified)	58*	-7	106	5	7	3
CCCCn1c(CN2CCN(c3ccccc3)CC2)nc2c1c(=O)n(C)c(=O)n2C	26	-9	79	0	38*	1
CN1CCN(CC(=O)Nc2nc(-c3ccccc3)cs2)CC1	.	.	98	4	.	-1
Cc1cc(C)n(-c2ccc(C(=O)OCC(=O)c3ccc(Br)s3)cc2)n1	8	-12	96	-3	4	-11
CCCCn1c(CN(C)Cc2ccccc2)nc2c1c(=O)n(C)c(=O)n2C	11	-15	100	-1	36*	1
O=C(Nn1cnnc1)c1ccccc1CCc1ccccc1	15	18	121	0	2	-1
O=C(Nc1cccc(C(=O)Nc2ccc(S(=O)(=O)O)c3cc(S(=O)(=O)O)cc(S(=O)(=O)O)c23)c1)Nc1cccc(C(=O)Nc2ccc(S(=O)(=O)O)c3cc(S(=O)(=O)O)cc(S(=O)(=O)O)c23)c1	.	.	.	.	.	-2
CCN(CC)C(=O)C1CCCc2c1[nH]c1ccc(Cl)cc21 (stereo unspecified)	24	7	63	2	40*	-1
CC(=O)Nc1ccc(S(=O)(=O)N2CCC(n3cnc4cc(F)ccc43)CC2)cc1	13	23	68	23*	9	-2
SMILES	HEK293 NFkB inh	AP ELISA ortho	HER2 expr 66K	JNK3 blocker	Jurkat tox 60K	Hsp90 inh
N=c1c2c(-c3ccccc3)c(-c3ccccc3)n(Cc3ccccc3)c2ncn1CCCn1ccnc1	.	.	3.3*	-7	.	-5
CCn1c(C(C)NC(=O)c2cccs2)nc2ccccc21 (stereo unspecified)	16	10	104	-4	4	1
O=c1c2ccccc2nc2n1CCCCN2	0	7	100	21*	-4	-2
COc1ccccc1S(=O)(=O)Cc1ccc(C(=O)N2CCN(c3ccc(C)cc3)C(C)C2)o1 (stereo unspecified)	14	-2	65	-5	16	2
Cc1cccc(-c2nnc3n2N=C(c2ccccc2Br)CS3)c1	-4	-20	106	-1	12	0
CCc1ccc(N2CSC3=C(C#N)C(c4cccs4)CC(=O)N3C2)cc1 (stereo unspecified)	2	15	80	17	1	-6
COc1ccc(Nc2nc(N3CCCC3)nc3ccccc23)c(OC)c1	16	12	13	-11	28*	0
CCOC(=O)NC(NC(=O)OCC)C(=O)c1ccc(F)cc1	.	.	78	.	.	-1
CC(C)Cn1c(N)c(C(=O)CSc2ccc3c(c2)OCCO3)c(=O)n(C)c1=O	38	7	107	1	36*	1
CCOc1ccc(-c2nnn(CC(=O)c3cc(OC)ccc3OC)n2)cc1	21	4	-14*	-8	8	1
COC(=O)c1cc2c(=O)n3ccccc3nc2n(C)c1=N	24	32*	89	-7	5	-2
Cc1cc(C(=O)Nc2sc3c(c2C#N)CCC3)no1	-44	8	78	-2	45*	-11
CCCCCn1c(CN2CCCCC2C)nc2c1c(=O)n(C)c(=O)n2C (stereo unspecified)	6	7	79	-10	-3	2
COc1ccc(-c2ccc(N)[n+](CCCC(=O)O)n2)cc1	.	.	.	.	.	2
COCc1cc(C)nc(SCC(=O)Nc2ccccc2C)c1C#N	15	20	162	5	2	-1
CCCNCC(O)COc1ccccc1C(=O)CCc1ccccc1 (stereo unspecified)	.	-1	133	8	.	0
Cc1nc(NC(C)c2ccccc2)c2oc3ccccc3c2n1 (stereo unspecified)	5	16	80	-2	30*	0
Cc1nc(Nc2ccncc2)c2oc3ccccc3c2n1	7	10	.	.	.	.
CCCCOC(=O)n1c(SCC(=O)N(CC)CC)nc2ccccc21	9	-9	95	-7	-1	-6
CCOC(=O)c1c(N)n[nH]c1-c1ccc(OC)cc1	12	2	70	18*	-6	-2
O=C1NC(O)=NC1(c1ccccc1)c1ccccc1	.	.	.	.	.	0
O=C(COc1ccc(-c2ccccc2)cc1)N1CCN(C(=O)c2cccnc2)CC1	20	13	69	-9	-3	92*
c1ccc(-n2nc3c(ccc4cnnc43)[nH]2)cc1	-27	-4	52	30*	2	-3
